The list is not random: actives were taken first. Their share in the collection is about 3.5%.
RGS4 act: potentiators or activators of RGS4. HEK293 M3R/inducible RGS4, carbachol calcium flux Fluo4; stronger effect = lower value. B-score at 10 µM. actives 0.92% (n = 310,000). AID 463111;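 active = B-score of the integrated calcium signal more than 4 SD below the library mean, with starting fluorescence not abnormally high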;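 also: negative B-score means reduced calcium response which marks RGS4 activation or potentiation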
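System: HEK293 FlpIn-TREx cells, stable M3R, doxycycline-inducible RGS4. Timing: overnight RGS4 induction, 30 min dye load 37 °C, 20 min compound RT. Also added: carbachol, ECmax concentration. Measured by: Fluo4 fluorescence kinetic imaging of calcium. Evaluation: integrated calcium ratio converted to B score.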
MrgX1 PAM: allosterically activates human MrgX1 receptor signaling | MrgX1-HEK293, Fluo-4 calcium flux, FDSS; stronger effect = higher value | B-score at 10 µM | actives 0.63% (n = 310,000) | AID 588675;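 active = plate-corrected calcium response at least 3 library SD above typical, normal starting fluorescence, not activating the receptor alone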;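 also: compound read alongside a low EC10 to EC30 dose of BAM8-22 agonist; peak minus trough fluorescence over baseline measured at the second addition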
Target sequence (Q96LB2 whole entry, looked up): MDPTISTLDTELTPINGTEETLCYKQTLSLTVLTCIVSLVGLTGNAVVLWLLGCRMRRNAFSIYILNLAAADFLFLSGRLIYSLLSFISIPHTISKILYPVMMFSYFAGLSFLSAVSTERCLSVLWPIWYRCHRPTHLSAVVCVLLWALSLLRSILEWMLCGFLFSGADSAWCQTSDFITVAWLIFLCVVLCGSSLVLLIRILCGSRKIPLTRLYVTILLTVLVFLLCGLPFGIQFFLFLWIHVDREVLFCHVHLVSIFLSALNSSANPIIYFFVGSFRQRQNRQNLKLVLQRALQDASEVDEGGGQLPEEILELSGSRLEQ
RGS4 inh: inhibitors of human RGS4 | HEK293 M3R/RGS4 inducible, Fluo-4 calcium flux; stronger effect = higher value; triggered by carbachol at its EC20 | B-score at 10 µM | actives 0.45% (n = 310,000) | AID 463165;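 active = B-score, a plate-corrected calcium signal, over three deviations above library mean, with baseline fluorescence within five deviations of library mean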;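 also: RGS4 expression induced by doxycycline in cells with stable M3 receptor; B-score is computed from the integrated fluorescence ratio over baseline after carbachol; higher B-score means a larger calcium signal and so more RGS4 inhibition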
Target sequence (P49798 whole entry, looked up): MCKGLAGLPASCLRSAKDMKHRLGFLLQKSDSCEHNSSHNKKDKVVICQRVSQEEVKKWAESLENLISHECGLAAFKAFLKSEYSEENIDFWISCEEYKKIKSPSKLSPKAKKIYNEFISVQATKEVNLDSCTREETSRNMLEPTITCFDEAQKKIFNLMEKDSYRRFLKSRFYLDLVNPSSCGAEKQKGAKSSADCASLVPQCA
MrgX1 antagonist: blocks BAM8-22 activation of human MrgX1 receptor | B-score at 10 µM | Q96LB2 | actives 1.3% (n = 310,000) | MRGX1-HEK293 calcium flux, Fluo-4, BAM8-22 antagonism; stronger effect = lower value;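 active = calcium-response B-score plate-corrected more than 3 library SD below zero, starting fluorescence within 5 deviations, no agonist response on first addition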;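 also: peak minus trough fluorescence over baseline after final BAM8-22 challenge near maximal dose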
MrgX1 agonist: human MrgX1 receptor agonism, primary screen; AID 588627; actives 0.44% (n = 310,000); B-score at 10 µM; MrgX1-HEK293 cells, Fluo-4 calcium fluorescence, agonist mode; stronger effect = higher value;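 active = calcium response B-score plate-corrected fluorescence ratio at least 3 library SD, with starting fluorescence B-score inside 5 SD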
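Material: MrgX1-expressing HEK293 cells / Dosing: compound as first of three additions / Incubation: overnight seeding, then 1 h dark dye loading / Signal: Fluo-4 NW calcium fluorescence / Evaluation: B-scored fluorescence response ratio / Benchmarks: positive and negative control wells on each plate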
MrgX1 ant reconf: reconfirmed antagonist of human MrgX1 receptor signaling; remaining BAM8-22 calcium response % of control (stronger effect = lower value), % at 10 µM; actives 19% (n = 2,300); MrgX1-HEK293, BAM8-22 calcium flux, Fluo-4; stronger effect = lower value; AID 602420; shares compounds with MrgX1 antagonist;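 active = remaining agonist calcium response no higher than 100% minus 3 SD of agonist-only control wells, with starting fluorescence near control levels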;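 also: agonist BAM8-22 given at a near maximal EC90 to ECmax level; peak minus minimum fluorescence divided by baseline after agonist addition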
HEK293 Ca flux: counter-screen for MrgX1 antagonists: effect in parental HEK293 cells. Fluo-4 calcium fluorescence, FDSS. shares compounds with MrgX1 antagonist. AID 624111. fluorescence ratio F(max-min)/F0 at 10 µM. actives 2% (n = 4,000);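 active = duplicate-averaged calcium fluorescence ratio at least three times the standard deviation of buffer wells, a nonspecific response in parental cells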
HEK293 Ca counter: MrgX1 allosteric activator counter-screen hit in parental HEK293 cells; shares compounds with MrgX1 antagonist; parental HEK293 calcium flux, Fluo-4 fluorescence ratio; stronger effect = higher value; fluorescence ratio F(max-min)/F0 at 10 µM; actives 0.4% (n = 4,000);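 active = calcium fluorescence ratio, averaged over duplicates, at least 3 SD of the buffer-well ratio, meaning a nonspecific response in receptor-free cells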;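 also: untransfected parental HEK293 lacking MrgX1 used as counterscreen for MrgX1 allosteric activators; fluorescence change taken during the second addition on a kinetic imager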
HEK293 Ca cntr2: counter-screen for MrgX1 activators: effect in parental HEK293 cells; fluorescence ratio F(max-min)/F0 at 10 µM; Fluo-4 calcium fluorescence (FDSS); stronger effect = higher value; shares compounds with MrgX1 antagonist; actives 8.7% (n = 4,000);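 active = calcium fluorescence ratio at least three times the spread of buffer wells, meaning a non-specific response in parental cells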
* marks the source's active call; other numbers are inactive results; i = inactive; x = no result shown.

SMILES	RGS4 act	MrgX1 PAM	RGS4 inh	MrgX1 antagonist	MrgX1 agonist	MrgX1 ant reconf	HEK293 Ca flux	HEK293 Ca counter	HEK293 Ca cntr2
O=C(Nc1ccc(C(=O)N2CCOCC2)cc1)c1cccs1	i	i	i	-7*	i	75%*	i	i	i
COCC(=O)N1CCN(c2nc3ccccc3o2)CC1	i	i	i	-4.5*	i	i	i	i	i
COCCSc1nnc(NC(=O)C2CC(=O)N(c3ccc(Cl)cc3)C2)s1 (centres undefined)	i	i	i	i	i	x	x	x	x
Oc1ccc2ccccc2c1CN1CCN(c2ccccc2F)CC1	i	x	i	x	x	x	x	x	x
S=C1NNC2(NN1)C1CC3CC(C1)CC2C3	i	i	i	i	i	x	x	x	x
CC1CCCCN1C(=O)CSc1nnc(-c2ccco2)n1CC1CCCO1 (centres undefined)	i	i	i	-7*	i	i	i	i	i
CN(Cc1ccccc1F)Cc1cc(=O)oc2cc(O)c(Cl)cc12	i	i	i	i	i	x	x	x	x
O=C(NCCc1ccccc1)C1CCN(S(=O)(=O)N2CCC3(CC2)OCCO3)CC1	i	i	i	-6*	i	i	i	i	i
Cc1ccc(C2=NC(C)(C)N=C2SCC(=O)Nc2ccc(Cl)cc2)cc1	i	i	i	-5.7*	i	i	i	i	i
CCCCN(C(=O)c1cccc(S(=O)(=O)N2CCN(C)CC2)c1)c1c(N)n(CCC)c(=O)[nH]c1=O	i	i	i	-15*	i	i	i	i	i
Cc1ccc(C)c(S(=O)(=O)C(C#N)c2nc3ccccc3nc2N2CC(C)OC(C)C2)c1 (centres undefined)	i	i	i	-7.4*	i	81%*	i	i	56*
O=C(NNC(=O)c1ccc(-c2ccccc2)cc1)Nc1ccccc1F	i	i	i	i	i	x	x	x	x
c1ccc(CSc2nnc(Cc3ccccc3)o2)cc1	i	i	i	i	i	x	x	x	x
CN1CCC(Oc2ccccc2Sc2ccc(C(F)(F)F)cc2)CC1	i	i	i	i	i	x	x	x	x
O=C(c1ccccc1-c1ccccc1)N1CCCCC1	i	i	i	-5.2*	i	i	i	i	i
COc1ccccc1NC(=O)CSc1nc(N)cc(N)n1	i	i	i	-5.5*	i	i	i	i	i
Cc1nc2sc(C(c3ccccc3)N3CCOCC3)c(O)n2n1 (centres undefined)	i	i	i	i	i	x	x	x	x
CN1CCN(C(=O)c2cnn(-c3ccccc3)c2NC(=O)c2cccs2)CC1	i	i	i	-5.9*	i	i	i	i	i
Cc1onc(-c2ccccc2)c1CNC(=O)Nc1cccc(Cl)c1	i	i	i	-6.6*	i	82%*	i	i	i
O=C(NCCc1ccccc1)C(NS(=O)(=O)c1cccc2nsnc12)c1ccccc1 (centres undefined)	i	i	i	-4.7*	i	i	i	i	i
CSc1nc2ccc(NC(=O)C3CCCO3)cc2s1 (centres undefined)	i	i	i	-6.8*	i	i	i	i	i
Cc1ccc(CNc2cnccn2)cc1	i	i	i	-6.1*	i	i	i	i	i
CCOc1ccccc1N1CCN(C(=O)CNC(=O)c2ccc(OC)c(OC)c2)CC1	i	i	i	i	i	x	x	x	x
COc1ccccc1/C=C/C(=O)OC(C)CN1CCCCC1 (centres undefined)	i	i	i	i	i	x	x	x	x
O=C(CSc1nc2ccccc2c(=O)n1-c1ccccc1)NC(=O)CN1CCCC1=O	i	i	i	i	i	x	x	x	x
SMILES	RGS4 act	MrgX1 PAM	RGS4 inh	MrgX1 antagonist	MrgX1 agonist	MrgX1 ant reconf	HEK293 Ca flux	HEK293 Ca counter	HEK293 Ca cntr2
CCOc1c(Br)cc(CNc2ccc3c(c2)OCCO3)cc1OC	i	i	i	i	i	x	x	x	x
O=C(O)CCCC(=O)Nc1ccccc1C(=O)O	i	i	i	-6.4*	i	i	i	i	i
C=CCOc1c(Br)cc(CNn2nnnc2N)cc1OCC	i	i	i	-4.8*	i	i	i	i	i
Cc1nc(Nc2ccccc2)sc1C(=O)Nc1ccccc1	i	i	i	i	i	x	x	x	x
CCCc1cc(=O)[nH]c(SCCN2C(=O)c3ccccc3C2=O)n1	i	i	i	-5.3*	i	i	i	i	i
Cc1cc(C)c(S(=O)(=O)N2CCCc3ccccc32)c(C)c1	i	i	i	-7.1*	i	i	i	i	52*
Cc1cccc(NC(=O)CN2CCOCC2)c1C	i	i	i	i	i	x	x	x	x
CCCn1cc(SCC(=O)NCc2ccco2)c2ccccc21	i	i	i	-9*	i	i	i	i	i
CCOC(=O)Cc1csc(NC(=O)c2sc3nc4ccc(CC)cc4cc3c2N)n1	i	i	i	i	i	x	x	x	x
CCN(Cc1ccccc1)S(=O)(=O)c1ccc2oc(C(=O)O)c(C)c2c1	i	i	i	-5.2*	i	i	i	i	i
O=C(O)CSc1nnc(-c2cccs2)n1-c1ccc(Cl)cc1	i	i	i	i	i	x	x	x	x
COc1ccc(C2SCC(=O)N2CC23CC4CC(CC(C4)C2)C3)cc1 (centres undefined)	i	i	i	-5.2*	i	i	i	i	i
